Data: ChEMBL document CHEMBL3112470, “Design and synthesis of N₁-aryl-benzimidazoles 2-substituted as novel HIV-1 non-nucleoside reverse transcriptase inhibitors” (Bioorg Med Chem, 2014)
Calls of active or inactive are those of the source. No cut-off for these calls is given here.

Columns and labels:
[1] = system: Human immunodeficiency virus 2; experiment: Antiviral activity against HIV-2 ROD; format: functional, organism-based; settings: ISOLATE ROD
[2] = Selectivity index, ratio of CC50 for human MT4 cells to EC50 for HIV-1 3B; format: toxicity, cell-based; settings: read-out: Ratio CC50/EC50
How it was run: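 Calculated as CC50/EC50, both from MT-4 cells: CC50 from the parallel viability assay, EC50 from the 5-day HIV-1 IIIB cytopathicity assay.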

[3] = Cytotoxicity against human MT4 cells assessed as cell viability; format: cell-based
How it was run: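 Uninfected MT-4 cells run in parallel with the antiviral assay. CC50 = concentration reducing MT-4 cell viability by 50%.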

[4] = system: Human immunodeficiency virus 1; experiment: Antiviral activity against HIV-1 3B infected in human MT4 cells assessed as inhibition of virus-induced cytopathic effect after 5 days; format: functional, organism-based; settings: Human immunodeficiency virus 1, 3B, MT4, 120 h
How it was run: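 MT-4 cells infected with HIV-1 IIIB at ~100 times the CCID50 per ml, mixed 1:1 with serial compound dilutions, incubated at 37 °C for 5 days. Viable cell number then determined. EC50 = concentration reducing virus-induced cytopathicity by 50%.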

[5] = biological target: Human immunodeficiency virus type 1 reverse transcriptase (Human immunodeficiency virus 1, UniProt Q72547); experiment: Inhibition of GST-tagged recombinant wild type HIV-1 reverse transcriptase p66/p51 RNA-dependent DNA polymerase activity expressed in Escherichia coli JM109 using dTTP as substrate after 40 mins by spectrofluorometric analysis
[6] = system: Human immunodeficiency virus 1; experiment: Antiviral activity against NNRTI-resistant HIV-1 RES056 harboring reverse transcriptase K103N/Y181C double mutant; format: functional, organism-based
How it was run: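 MT-4 cells were infected with virus at about 100 times the CCID50 per ml of cell suspension and mixed with serial compound dilutions. They were incubated 5 days at 37 °C, then viable cells were counted. EC50 is the concentration that reduces virus-induced cytopathic effect by 50%. Cytotoxicity was measured in parallel in MT-4 cells.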

SMILES | Activity [1] | selectivity ratio [2] | CC50 [3] [µM] | EC50 [4] [µM] | IC50 [5] [µM] | Activity [6]
Cc1cc(C)cc(S(=O)(=O)n2c(SCC(=O)Nc3ccccc3Br)nc3ccc(Cl)cc32)c1 | inactive | 37 | 145 | 3.86 | 63.5 | inactive
Cc1cc(C)cc(Cn2c(SCC(=O)Nc3ccc(C)cc3Cl)nc3ccccc32)c1 | inactive | 32.1 | 49.1 | 1.53 | 179 | inactive
Cc1cc(C)cc(S(=O)(=O)n2c(=S)[nH]c3ccccc32)c1 | inactive | 455 | 41 | 0.09 | 1.35 | inactive
Cc1cc(C)cc(S(=O)(=O)n2c(SCC(=O)Nc3ccccc3[N+](=O)[O-])nc3ccc(Cl)cc32)c1 | inactive | > 182 | > 235 | 1.3 | 37 | inactive
Cc1cc(C)cc(S(=O)(=O)n2c(SCC(=O)Nc3ccc(S(N)(=O)=O)cc3Cl)nc3ccccc32)c1 | inactive | 1280 | 25.6 | 0.02 | 18.5 | inactive
Cc1cc(C)cc(S(=O)(=O)n2c(SCC(=O)Nc3ccccc3Br)nc3ccccc32)c1 | inactive | ≥ 3930 |  | 0.06 | 0.18 | inactive
COC(=O)c1ccc(NC(=O)CSc2nc3ccc(Cl)cc3n2S(=O)(=O)c2cc(C)cc(C)c2)c(Cl)c1 | inactive | ≥ 27 | ≥ 130 | 4.82 | 37.6 | inactive
Cc1cc(C)cc(S(=O)(=O)n2c(SCC(=O)Nc3ccc(S(C)(=O)=O)cc3Cl)nc3ccc(Cl)cc32)c1 | inactive | 7 | 3.59 | 0.5 | 2.61 | inactive
Cc1cc(C)cc(S(=O)(=O)n2c(SCC(=O)Nc3ccc(C)cc3Cl)nc3ccccc32)c1 | inactive | 135 | 5.4 | 0.04 | 0.55 | inactive
COC(=O)c1ccc(NC(=O)CSc2nc3ccccc3n2S(=O)(=O)c2cc(C)cc(C)c2)c(Cl)c1 | inactive | 1320 | 145 | 0.11 | 162 | inactive
Cc1ccnc2c1NC(=O)c1cccnc1N2C1CC1 [NEVIRAPINE] |  |  | > 15 |  |  | 
COC(=O)c1ccc(NC(=O)CSc2nc3ccccc3n2Cc2cc(C)cc(C)c2)c(Cl)c1 | inactive | 32 | 191 | 6.03 | 40.3 | inactive
Cc1cc(C)cc(S(=O)(=O)n2c(SCC(=O)Nc3ccc(S(C)(=O)=O)cc3Cl)nc3ccccc32)c1 | inactive | > 5540 | > 222 | 0.04 | 0.12 | inactive
O=C1Nc2ccc(Cl)cc2[C@@](C#CC2CC2)(C(F)(F)F)O1 [EFAVIRENZ] |  |  | > 6.34 | 0.006 |  | 
Cc1cc(C)cc(S(=O)(=O)n2c(SCC(=O)Nc3ccc(S(N)(=O)=O)cc3Cl)nc3ccc(Cl)cc32)c1 | inactive | 38 | 23.4 | 0.62 | 3.04 | inactive
Cc1cc(C)cc(S(=O)(=O)n2c(SCC(=O)Nc3ccccc3Cl)nc3ccc(Cl)cc32)c1 | inactive | 56 | 99.3 | 1.77 | 18.6 | inactive
Cc1cc(C)cc(Cn2c(SCC(=O)Nc3ccccc3Cl)nc3ccc(Cl)cc32)c1 | inactive | 7 | 141 | 19.6 | > 255 | inactive

SMILES | Activity [1] | selectivity ratio [2] | CC50 [3] [µM] | EC50 [4] [µM] | IC50 [5] [µM] | Activity [6]
Cc1cc(C)cc(Cn2c(SCC(=O)Nc3ccccc3[N+](=O)[O-])nc3ccc(Cl)cc32)c1 | inactive | ≤ 5 | 131 | ≥ 26 | > 249 | inactive
Cc1cc(C)cc(Cn2c(=S)[nH]c3ccc(Cl)cc32)c1 | inactive | 4 |  |  |  | inactive
Cc1cc(C)cc(Cn2c(=S)[nH]c3ccccc32)c1 | inactive | 4 | 5.74 | 1.3 | 27.2 | inactive
Cc1cc(C)cc(Cn2c(SCC(=O)Nc3ccccc3Br)nc3ccccc32)c1 | inactive | ≥ 128 | ≥ 144 | 1.12 | 15 | inactive
Cc1cc(C)cc(S(=O)(=O)n2c(=S)[nH]c3ccc(Cl)cc32)c1 | inactive | 1860 | 93.1 | 0.05 | 1.76 | inactive
Cc1cc(C)cc(S(=O)(=O)n2c(SCC(=O)Nc3ccccc3[N+](=O)[O-])nc3ccccc32)c1 | inactive | ≥ 652 | ≥ 26.1 | 0.04 | 100 | inactive
Cc1cc(C)cc(S(=O)(=O)n2c(SCC(=O)Nc3ccc(C)cc3Cl)nc3ccc(Cl)cc32)c1 | inactive | > 149 | > 234 | 1.57 | 46.4 | inactive
Cc1cc(C)cc(Cn2c(SCC(=O)Nc3ccc(S(N)(=O)=O)cc3Cl)nc3ccc(Cl)cc32)c1 | inactive | < 1 | ≥ 18.6 | ≥ 22.6 | 86.6 | inactive
Cc1cc(C)cc(Cn2c(SCC(=O)Nc3ccc(S(C)(=O)=O)cc3Cl)nc3ccc(Cl)cc32)c1 | inactive | < 1 | 88.8 | > 88.8 | 70.5 | inactive
Cc1cc(C)cc(Cn2c(SCC(=O)Nc3ccc(C)cc3Cl)nc3ccc(Cl)cc32)c1 | inactive | < 1 | 79.3 | > 79.3 | > 248 | inactive
Cc1cc(C)cc(Cn2c(SCC(=O)Nc3ccc(S(C)(=O)=O)cc3Cl)nc3ccccc32)c1 | inactive | 196 | 106 | 0.54 | 1.93 | inactive
Cc1cc(C)cc(Cn2c(SCC(=O)Nc3ccccc3Cl)nc3ccccc32)c1 | inactive | 99 | 111 | 1.12 | 42.1 | inactive
Cc1cc(C)cc(Cn2c(SCC(=O)Nc3ccccc3[N+](=O)[O-])nc3ccccc32)c1 | inactive | 184 | 194 | 1.05 | 3.91 | inactive
Cc1cc(C)cc(Cn2c(SCC(=O)Nc3ccc(S(N)(=O)=O)cc3Cl)nc3ccccc32)c1 | inactive | 530 | 111 | 0.21 | 1.02 | inactive
COC(=O)c1ccc(NC(=O)CSc2nc3ccc(Cl)cc3n2Cc2cc(C)cc(C)c2)c(Cl)c1 | inactive | < 1 | 105 | > 105 | > 227 | inactive
Cc1cc(C)cc(S(=O)(=O)n2c(SCC(=O)Nc3ccccc3Cl)nc3ccccc32)c1 | inactive | 1220 | 107 | 0.088 | 51.9 | inactive
Cc1cc(C)cc(Cn2c(SCC(=O)Nc3ccccc3Br)nc3ccc(Cl)cc32)c1 | inactive | 5 | 174 | 32.5 | > 233 | inactive
